ChEMBL document CHEMBL1143966, “Design and synthesis of eugenol derivatives, as potent 15-lipoxygenase inhibitors” (Bioorg Med Chem, 2008)

What was measured:
[1] = Inhibition of soybean 15-lipoxygenase; set-up: species or system Glycine max
Outline: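 Soybean 15-lipoxygenase with linoleic acid substrate (final 134 µM) in 0.1 M borate buffer pH 9 at 20 ± 1 °C. Absorbance read at 234 nm for 60 s after enzyme addition. Inhibitor plus linoleic acid served as blank. At least six controls and three tubes per inhibitor solution. Enzyme kept on ice, with controls run at intervals. IC50 from linear interpolation around 50% activity.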

[2] = Partition coefficient, log P of the compound; assay type: physicochemical; settings: octanol/water

Compound	IC50 [1] [µM]	logP [2]
C=CCc1ccc(OC(=O)c2ccccc2Cl)c(OC)c1	168	2.79
C=CCc1ccc(OC(=O)c2cccc(OC)c2)c(OC)c1	23	1.86
C=CCc1ccc(OC(=O)c2ccccn2)c(OC)c1	33.3	0.86
C=CCc1ccc(OC(=O)C23CC4CC(CC(C4)C2)C3)c(OC)c1	0.017	4.82
C=CCc1ccc(OC(=O)c2cccnc2)c(OC)c1	1.7	0.86
C=CCc1ccc(O)c(OC)c1 [EUGENOL]	34.6	–
C=CCc1ccc(OC(=O)C2CCCCC2)c(OC)c1	2.2	3.52
C=CCc1ccc(OC(=O)c2ccccc2C)c(OC)c1	77.2	2.87

The remaining lines, values ahead:

IC50 [1] [µM]	logP [2]	Compound
2.3	0.86	C=CCc1ccc(OC(=O)c2ccncc2)c(OC)c1
11.4	2.87	C=CCc1ccc(OC(=O)c2cccc(C)c2)c(OC)c1
7.2	2.7	C=CCc1ccc(OC(=O)c2ccc(F)cc2)c(OC)c1
19	1.86	C=CCc1ccc(OC(=O)c2ccc(OC)cc2)c(OC)c1
5.2	2.79	C=CCc1ccc(OC(=O)c2cccc(Cl)c2)c(OC)c1
2.1	2.7	C=CCc1ccc(OC(=O)c2cccc(F)c2)c(OC)c1
4.4	2.25	C=CCc1ccc(OC(=O)c2ccccc2)c(OC)c1 [EUGENYL BENZOAT]
6.7	2.7	C=CCc1ccc(OC(=O)c2ccccc2F)c(OC)c1
134	2.79	C=CCc1ccc(OC(=O)c2ccc(Cl)cc2)c(OC)c1
14.6	2.87	C=CCc1ccc(OC(=O)c2ccc(C)cc2)c(OC)c1
